Activity calls are given as the source filed them. The rule behind the calls is not given here.

Data set [1] has as its system Hepatitis C virus. In words: Antiviral activity against HCV genotype-1 pseudoparticle expressing envelope protein E1 and E2 assessed as inhibition of pseudoparticles entry into human Huh-H1 cells after 2 days by luciferase reporter gene assay. The format is functional, organism-based, Hepacivirus hominis. To be noted: genotype 1, Huh-H1, 48 h. For orientation: Reporter assays use an easily measured gene product as a stand-in for the process of interest.

Data set [2] in a line: Cytotoxicity against human Huh-H1 cells. The format is cell-based.
Data set [3] is described as follows: Selectivity index, ratio of CC50 for human HuH7 cells to EC50 for cell culture derived HCV. Also on record: species or system Huh-7. Summed up:
(§1)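 Naïve Huh-7 cells in 384-well plates were given serially diluted compound, then infected with cell culture-derived HCV (HCVcc) at MOI 1. Live cells were analysed 72 h post-infection. EC50 came from 10-point dose-response in duplicate with quadruplicate measurements, or 5-point in duplicate for one series. CC50 came from automated per-well cell counts. SI = CC50/EC50.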

A short description of data set [4]: Cytotoxicity against human HuH7 cells. Format: cell-based, Huh-7. Summed up:
as §1

For data set [5], the system named is Hepatitis C virus. Kind of data set: Antiviral activity against cell culture derived HCV infected in human HuH7 cells assessed as inhibition of viral replication after 72 hrs. The format is functional, organism-based, Hepacivirus hominis. To be noted: Huh-7, 72 h. Put shortly:
as §1

Data set [6] has as its system Vesicular stomatitis virus. Kind of data set: Antiviral activity against Vesicular stomatitis virus pseudoparticle expressing glycoprotein assessed as inhibition of pseudoparticles entry into human Huh-H1 cells after 2 days by luciferase reporter gene assay. Format: functional, organism-based.

Usually EC50 stands for the concentration at which the effect is half-maximal. A word on the CC50: it is the concentration at which the toxic effect on the cells reaches its halfway point. A higher CC50 goes with lower toxicity to the cells. As to `Cc1ccccc1-c1nn(-c2ccc(F)cc2F)cc1CNCCCN(C)C`, the EC50 with Hepatitis C virus [1] stood at 6.1 µM; in the data set with Hepatitis C virus [5], 6.7 µM. For the same compound, the CC50 in data set [2] was greater than 25 µM; in data set [4] it was greater than 20 µM. The “Ratio CC50/EC50” value in data set [3] is reported as greater than 3. Also, in data set [6], the inhibition result was “inactive”.

As for `CN1CCN(CCNCc2cn(-c3ccc(F)cc3F)nc2-c2ccc(Cl)cc2)CC1`, the EC50 in the data set on Hepatitis C virus [1] turned out to be 1.9 µM; in the data set on Hepatitis C virus [5], 0.38 µM. In addition, the CC50 amounted to 9.1 µM in data set [2] and 19 µM in data set [4]. In addition, the “Ratio CC50/EC50” value in data set [3] was determined as 50. In addition, the inhibition result in data set [6] was “inactive”.

Consider `CCCN1CCC(CNCc2cn(-c3ccc(C(F)(F)F)cc3)nc2-c2ccc(C(F)(F)F)cc2)CC1`, for which the “Ratio CC50/EC50” value in data set [3] is on record as 3.6. This compound also registered a 50% cytotoxic concentration (CC50) in data set [4] of 1.2 µM. In addition, in the data set with Hepatitis C virus [5], the EC50 was 0.33 µM.

Take `CN1CCN(CCNCc2cn(-c3ccc(F)cc3F)nc2-c2ccc(N(C)C)cc2)CC1`: the “Ratio CC50/EC50” value in data set [3] is given as greater than 15. In addition, the CC50 in data set [4] is greater than 20 µM. Moreover, the EC50 with Hepatitis C virus [5] turned out to be 1.3 µM.

For `CCCN1CCC(CNCc2cn(-c3ccc(C(F)(F)F)cc3)nc2-c2ccc(Cl)cc2)CC1`, the “Ratio CC50/EC50” value in data set [3] is listed as 6.7. In data set [4], this compound displayed a CC50 of 1.9 µM. The EC50 in the data set on Hepatitis C virus [5] was found to be 0.29 µM.

With `CN1CCN(CCNCc2cn(-c3ccc(F)cc3F)nc2Cc2ccccc2)CC1`, the “Ratio CC50/EC50” value in data set [3] was greater than 1.3. In data set [4], this compound registered a CC50 greater than 20 µM. Moreover, in the data set with Hepatitis C virus [5], the EC50 came to 16 µM.

As to `CN1CCN(CCNCc2cn(-c3ccc(C(F)(F)F)cc3)nc2-c2ccc(OC(F)(F)F)cc2)CC1`, the “Ratio CC50/EC50” value in data set [3] came to 6.9. Moreover, in data set [4], half-maximal cytotoxicity (CC50) was put at 3 µM. Further, in the data set on Hepatitis C virus [5], the EC50 came to 0.44 µM.

On to `CCCN1CCC(CNCc2cn(-c3ccc([N+](=O)[O-])cc3)nc2-c2ccc(Cl)cc2)CC1`, for which, in data set [3], the “Ratio CC50/EC50” value is listed as 37. Moreover, in data set [4], the cytotoxic concentration (CC50) is 11 µM. Further, the EC50 with Hepatitis C virus [5] is 0.3 µM.

With `CN1CCN(CCNCc2cn(-c3ccc(F)cc3F)nc2-c2ccc(C(F)(F)F)cc2)CC1`, the “Ratio CC50/EC50” value in data set [3] is given as 37. Further, the CC50 in data set [4] was found to be 20 µM. Also, the EC50 in the data set on Hepatitis C virus [5] is 0.54 µM.

Take `CN1CCN(CCCNCc2cn(-c3ccc([N+](=O)[O-])cc3)nc2-c2ccc(Cl)cc2)CC1`: the “Ratio CC50/EC50” value in data set [3] was determined as 28. Further, it took 3.7 µM to reach half-maximal cytotoxicity in data set [4] (CC50). Also, in the data set with Hepatitis C virus [5], the EC50 amounted to 0.13 µM.

As for `Cc1ccccc1-c1nn(-c2ccc(N)cc2)cc1CNCCN1CCN(C)CC1`, the “Ratio CC50/EC50” value in data set [3] was greater than 2. For the same compound, the CC50 in data set [4] was greater than 20 µM. In the data set with Hepatitis C virus [5], the half-maximal effective concentration (EC50) worked out at 10 µM.

Consider `Cc1cccc(-c2nn(-c3ccc(F)cc3F)cc2CNCCN2CCN(C)CC2)c1`, for which the “Ratio CC50/EC50” value in data set [3] was greater than 12. Besides, the CC50 in data set [4] is greater than 20 µM. Besides, in the data set with Hepatitis C virus [5], the EC50 came out at 1.7 µM.

As for `COc1ccc(-n2cc(CNCCN3CCN(C)CC3)c(-c3ccccc3C)n2)cc1`, in data set [3], the “Ratio CC50/EC50” value is greater than 7.1. Also, in data set [4], the CC50 is greater than 20 µM. In addition, the EC50 in the data set on Hepatitis C virus [5] worked out at 2.8 µM.

Take `Cc1ccccc1-c1nn(-c2ccccc2Cl)cc1CNCCN1CCN(C)CC1`: in data set [3], the “Ratio CC50/EC50” value was greater than 5.3. The same compound gave a CC50 in data set [4] greater than 20 µM. Also, the EC50 in the data set with Hepatitis C virus [5] was 3.8 µM.

With `CCCN1CCC(CNCc2cn(-c3ccc([N+](=O)[O-])cc3)nc2-c2ccc(OC(F)(F)F)cc2)CC1`, the “Ratio CC50/EC50” value in data set [3] amounted to 30. The compound also displayed a CC50 in data set [4] of 18 µM. Besides, the EC50 in the data set with Hepatitis C virus [5] was 0.6 µM.

As for `CSc1ccc(-n2cc(CNCCN3CCN(C)CC3)c(-c3ccccc3C)n2)cc1`, the “Ratio CC50/EC50” value in data set [3] is listed as 25. Further, in data set [4], the CC50 came to 17 µM. For the same compound, the EC50 with Hepatitis C virus [5] amounted to 0.67 µM.

In the case of `Cc1ccc(-n2cc(CNCCN3CCN(C)CC3)c(-c3ccccc3C)n2)c(C)c1`, in data set [3], the “Ratio CC50/EC50” value was greater than 8.3. In data set [4], this compound displayed a CC50 greater than 20 µM. Also, the EC50 with Hepatitis C virus [5] was determined as 2.4 µM.

Regarding `CN1CCN(CCNCc2cn(-c3ccc(F)cc3F)nc2-c2ccc(OC(F)(F)F)cc2)CC1`, in data set [3], the “Ratio CC50/EC50” value is listed as 50. Further, in data set [4], half-maximal cytotoxicity (CC50) was put at 18 µM. Further, the EC50 with Hepatitis C virus [5] was 0.36 µM.

As to `CN1CCN(CCNCc2cn(-c3ccc(F)cc3F)nc2-c2cccc(N(C)C)c2)CC1`, the “Ratio CC50/EC50” value in data set [3] was greater than 6.3. The compound also gave a CC50 in data set [4] greater than 20 µM. The EC50 with Hepatitis C virus [5] amounted to 3.2 µM.

Take `CCCCCNc1nc(Nc2ccc([N+](=O)[O-])cc2)nc(OCC(F)(F)F)n1`: in data set [2], the CC50 was greater than 25 µM. Also, the inhibition entry in data set [6] was “inactive”.

With `Cc1ccccc1-c1nn(-c2ccc(F)cc2)cc1CNCCN1CCN(C)CC1`, in data set [3], the “Ratio CC50/EC50” value was greater than 5.4. For the same compound, the CC50 in data set [4] was greater than 20 µM. Besides, the EC50 in the data set on Hepatitis C virus [5] was 3.7 µM.

Source of the values: ChEMBL document CHEMBL2439964, “Identification of a series of 1,3,4-trisubstituted pyrazoles as novel hepatitis C virus entry inhibitors” (Bioorg Med Chem Lett, 2013).
